We go through five compounds from ChEMBL document CHEMBL3352268, “Structures and bioactivities of dihydrochalcones from Metrodorea stipularis” (J Nat Prod, 2014).

One assay concerns the target Cruzipain (Trypanosoma cruzi, UniProt P25779). The assay can be described thus: Inhibition of Trypanosoma cruzi cruzain using Z-Phe-Arg-AMC as substrate by spectrofluorimetry. An outline of the steps: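 Substrate Z-Phe-Arg-AMC; activity tracked 5 min with stirring in phosphate buffer pH 6.3 with DTT at 37 °C, in cuvettes (ex 380/em 460 nm). Controls: no inhibitor, and E-64. Run in triplicate. IC50 from rates at five inhibitor concentrations by nonlinear regression.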

The target in a further assay is Cathepsin B (Homo sapiens, UniProt P07858). The assay can be described thus: Inhibition of cathepsin B (unknown origin) using fluorometric Z-Phe-Arg-AMC as substrate by spectrofluorimetry. An outline of the steps: (§1)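 Enzyme activated 5 min with DTT in acetate buffer pH 5.5 at 37 °C, then incubated 5 min with sample. Z-Phe-Arg-AMC at 185 μM (catB) or 10 μM (catL), with stirring; fluorescence ex 355/em 460 nm. Controls: no inhibitor, and E-64. Run in triplicate. IC50 from rates at ≥7 inhibitor concentrations by nonlinear regression.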

The next assay deals with Procathepsin L (Homo sapiens, UniProt P07711). The assay can be described thus: Inhibition of cathepsin L (unknown origin) using fluorometric Z-Phe-Arg-AMC as substrate by spectrofluorimetry. An outline of the steps: as §1
The subject of assay [1] is Plasmodium falciparum. In words: Antimalarial activity against Plasmodium falciparum 3D7 after 72 hrs by SYBR Green-based parasite proliferation assay. It is filed as functional, organism-based. The settings on record: 3D7, 72 h. A digest of the protocol:
(§2)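 Parasites grown in human O+ erythrocytes in RPMI 1640 with hypoxanthine, HEPES, Albumax and 5% human serum, under 3% CO2/1% O2/96% N2 at 37 °C. Cultures were exposed to serial dilutions of compound for 72 h. Parasite DNA growth was read by SYBR Green fluorescence. EC50 was derived from quadruplicate runs, with bromophycolide A as positive control.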

In assay [2] the test system is Plasmodium falciparum. In words: Antimalarial activity against Plasmodium falciparum Dd2 after 72 hrs by SYBR Green-based parasite proliferation assay. It is filed as functional. Particulars: Dd2, 72 h. An outline of the steps:
as §2

Assay [3] relates to Plasmodium falciparum. The assay can be described thus: Antimalarial activity against Plasmodium falciparum W2 after 72 hrs by SYBR Green-based parasite proliferation assay. In kind it is functional, organism-based. Particulars: W2, 72 h. An outline of the steps:
as §2

Cruzipain, sequence (P25779 whole entry): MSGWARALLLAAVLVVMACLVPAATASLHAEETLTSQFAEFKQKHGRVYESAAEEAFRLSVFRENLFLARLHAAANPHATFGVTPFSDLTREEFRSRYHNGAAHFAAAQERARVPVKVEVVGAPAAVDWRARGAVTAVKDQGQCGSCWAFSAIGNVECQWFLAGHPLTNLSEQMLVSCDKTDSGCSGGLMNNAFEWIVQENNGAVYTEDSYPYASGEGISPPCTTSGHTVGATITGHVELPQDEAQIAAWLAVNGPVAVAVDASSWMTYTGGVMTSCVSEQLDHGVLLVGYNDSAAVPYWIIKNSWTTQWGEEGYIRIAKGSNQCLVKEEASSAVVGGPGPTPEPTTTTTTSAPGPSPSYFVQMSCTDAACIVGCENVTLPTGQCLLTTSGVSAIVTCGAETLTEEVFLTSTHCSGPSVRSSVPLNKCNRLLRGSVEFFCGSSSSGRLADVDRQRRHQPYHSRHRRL
Procathepsin L, sequence (P07711 whole entry): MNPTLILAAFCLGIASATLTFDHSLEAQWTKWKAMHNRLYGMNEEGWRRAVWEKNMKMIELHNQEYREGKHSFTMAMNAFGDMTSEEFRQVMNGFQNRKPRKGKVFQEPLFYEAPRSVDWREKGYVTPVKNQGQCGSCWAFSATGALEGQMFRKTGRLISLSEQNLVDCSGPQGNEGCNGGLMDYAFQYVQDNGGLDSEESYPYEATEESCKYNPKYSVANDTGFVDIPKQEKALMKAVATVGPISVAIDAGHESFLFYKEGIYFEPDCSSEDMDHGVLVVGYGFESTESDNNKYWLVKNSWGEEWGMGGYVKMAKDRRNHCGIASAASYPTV

Turning to `CC(C)=CCC/C(C)=C\Cc1c(O)cc(O)c(C(=O)CCc2ccc(O)cc2)c1O`, the IC50 at Cruzipain is 7.1 µM; against Cathepsin B, above 100 µM; at Procathepsin L it was 1 µM.

For the compound `CC(C)C[C@H](NC(=O)[C@H]1O[C@@H]1C(=O)O)C(=O)NCCCCN=C(N)N` [E-64], the IC50 at Cathepsin B was 0.04 µM; against Procathepsin L, 0.03 µM.

Take `CC(C)=CCc1cc(CCC(=O)c2c(O)cc3c(c2O)CCC(C)(C)O3)ccc1O`: the half-maximal inhibitory concentration (IC50) is 12 µM against Cruzipain, above 100 µM against Cathepsin B and 3.3 µM against Procathepsin L.

For `CC1(C)CCc2cc(CCC(=O)c3c(O)cc4c(c3O)CCC(C)(C)O4)ccc2O1`, the IC50 is 21.6 µM on Cruzipain and above 100 µM against Procathepsin L. Moreover, the EC50 was 14.4 µM in the assay on Plasmodium falciparum [1], 11.7 µM in the assay on Plasmodium falciparum [2] and 6.7 µM in the assay with Plasmodium falciparum [3].

As to `CC1(C)CCc2c(cc(O)c(C(=O)CCc3ccc4c(c3)CC3C(C)(C)CCCC3(C)O4)c2O)O1` (centres undefined), the values for the IC50 against Cruzipain, on Cathepsin B and on Procathepsin L were 8.7 µM, 8.5 µM and above 100 µM, respectively. Also, the EC50 with Plasmodium falciparum [1] is 17.7 µM; in the assay on Plasmodium falciparum [2], 12.4 µM; with Plasmodium falciparum [3], 8.5 µM.

The IC50 is the concentration that gives 50% inhibition. High values mean a need for much substance, low ones inhibition by little substance. The EC50 is the concentration that produces a half-maximal response.
